Assay results of several laboratories.
Converted amounts (≈) assume the structure as drawn.

CN1CCN(c2ncc(-c3ccc4nncc(Nc5ncccn5)c4c3)cn2)CC1
EC50 (Trypanosoma cruzi; parasite growth; C2C12; intracellular, amastigote): > 10 µM

CC1(C)S[C@@H]2[C@H](NC(=O)[C@H](N)c3ccccc3)C(=O)N2[C@H]1C(=O)O
MIC (Staphylococcus haemolyticus; microbial growth; clinical isolate): > 200 µg/mL

COc1ccc(Nc2cnnc3cc(-c4ccc(N5CCN(C)CC5)cc4)ccc23)nc1
EC50 (Trypanosoma cruzi; parasite growth; C2C12; intracellular, amastigote): 2.1 µM

COC(=O)N[C@H](C(=O)N1CC2(CC2)C[C@H]1c1nc(-c2ccc3c(c2)C(F)(F)c2cc(-c4ccc5[nH]c([C@@H]6[C@H]7CC[C@H](C7)N6C(=O)[C@@H](NC(=O)OC)C(C)C)nc5c4)ccc2-3)c[nH]1)C(C)C
IC50 (Trypanosoma cruzi; parasite growth; Vero, TULAHUEN; 72 h, intracellular, amastigote): 0.06 µM

CC1CCC(C(C)C)C(OC2=C(Cl)C(=O)c3ccccc3C2=O)C1 (stereo not shown)
MIC (Alternaria alternata; microbial growth, broth dilution): 12 µg/mL (≈ 34.6 µM)

CN[C@H](CC(C)C)C(=O)N[C@H]1C(=O)N[C@@H](CC(N)=O)C(=O)N[C@H]2C(=O)N[C@H]3C(=O)N[C@H](C(=O)N[C@H](C(=O)O)c4cc(O)cc(O)c4-c4cc3ccc4O)[C@H](O)c3ccc(c(Cl)c3)Oc3cc2cc(c3O[C@@H]2O[C@H](CO)[C@@H](O)[C@H](O)[C@H]2O[C@H]2C[C@](C)(N)[C@H](O)[C@H](C)O2)Oc2ccc(cc2Cl)[C@H]1O
MIC (Staphylococcus haemolyticus; microbial growth; clinical isolate): 0.78 µg/mL (≈ 0.538 µM)

CC[C@@H]1/C=C(\C)C[C@H](C)C[C@H](OC)[C@H]2O[C@@](O)(C(=O)C(=O)N3CCCC[C@H]3C(=O)O[C@H](/C(C)=C/[C@@H]3CC[C@H](Cl)[C@H](OC)C3)[C@H](C)[C@@H](O)CC1=O)[C@H](C)C[C@@H]2OC
IC50 (Trypanosoma cruzi; parasite growth; Vero, TULAHUEN; 72 h, intracellular, amastigote): 2.13 µM

CN1CCN(c2ncc(-c3ccc4nncc(Nc5cnccn5)c4c3)cn2)CC1
EC50 (Trypanosoma cruzi; parasite growth; C2C12; intracellular, amastigote): > 10 µM

O=C(Cn1ccnc1[N+](=O)[O-])NCc1ccccc1
IC50 (Trypanosoma cruzi; parasite growth; LLC-MK2; 48 h, intracellular, amastigote): 0.71 µg/mL

OC(Cn1cncn1)(Cn1cncn1)c1ccc(F)cc1F
MIC (Alternaria alternata; microbial growth, broth dilution): 10 µg/mL (≈ 32.7 µM)
